Assay results published in publication PMC10395004 (European journal of pharmaceutical sciences : official …, 2022).
Counter-ions that a name gives are not always drawn. Like-named read-outs stand apart in the source and are kept apart here. One block for each molecule: values may come before it.

Legend:
[1] = format: in vivo, mice; conditions: for CL/F / Vd/F / AUC(0-t) / MRT last / MRT inf / half-life / Cmax / Tmax / increase of metabolite AUC by propranolol: DLX 12 mg/kg p.o.; for CL/F / Vd/F / AUC(0-inf) / AUC(0-t) / MRT last / MRT inf / half-life / Cmax / Tmax / increase of metabolite AUC by propranolol: plasma; for AUC(0-inf) / AUC(0-t) / MRT last / MRT inf / half-life / Cmax / Tmax: male, mouse, po, 12 mg/kg; for AUC(0-t): AUC0-t; for MRT last: MRT0-t; for MRT inf: MRT0-∞; for increase of metabolite AUC by propranolol: peak area
In short: (§1)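 16 h later they received DLX 12 mg/kg p.o. in 0.5% methyl cellulose. Tail-vein blood (heparin) was taken at 0–24 h (9 points) and spun to plasma. Plasma was methanol-precipitated with IS and run by LC-MS against a DLX standard curve. Parameters came from noncompartmental analysis; ratios were taken between group means.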

Cyp2d = format: in vivo, mice; conditions: male, mouse, plasma, po, 12 mg/kg
In short: as §1

[2] = format: in vivo, mice
[3] = Cyp1a2-KO mice, Cyp2d+I (propranolol 30 mg/kg 16 h before)
[4] = Cyp1a2-KO mice, control (vehicle)
[5] = WT mice, Cyp2d+I (propranolol 30 mg/kg 16 h before)
[6] = Cyp1a2-KO, Cyp1a2-KO mice, Cyp2d+I (propranolol 30 mg/kg 16 h before)
[7] = Cyp1a2-KO, Cyp1a2-KO mice, control (vehicle)
[8] = KO + control compared with WT + control, not statistically significant
[9] = KO + inhibitor compared to KO + control
[10] = WT + inhibitor compared to WT + control

- AUC0-t ratio Cyp2d+I/Control ([1]; Cyp1a2-KO mice): 2.29
- AUC0-∞ ratio Cyp2d+I/Control ([1]; Cyp1a2-KO mice): 2.26
- CL/F ratio Cyp2d+I/Control ([1]; Cyp1a2-KO mice): 0.40
- Cmax ratio Cyp2d+I/Control ([1]; Cyp1a2-KO mice): 3.95
- MRT0-t ratio Cyp2d+I/Control ([1]; Cyp1a2-KO mice): 0.80
- MRT0-∞ ratio Cyp2d+I/Control ([1]; Cyp1a2-KO mice): 0.76
- T1/2 ratio Cyp2d+I/Control ([1]; Cyp1a2-KO mice): 0.83
- Tmax ratio Cyp2d+I/Control ([1]; Cyp1a2-KO mice): 0.40
- Vd/F ratio Cyp2d+I/Control ([1]; Cyp1a2-KO mice): 0.30
- CL/F [1, 3]: 2.94 ± 0.34 mg/(hr*μmol/L)/kg
- Vd/F [1, 3]: 15.44 ± 1.71 mg/(μmol/L)/kg
- CL/F [1, 4]: 7.32 ± 1.60 mg/(hr*μmol/L)/kg
- Vd/F [1, 4]: 51.03 ± 18.18 mg/(μmol/L)/kg
- increase of AUC0-t by propranolol ([1]; KO + inhibitor vs KO + control): 129%
- increase of Cmax by propranolol ([1]; KO + inhibitor vs KO + control): 295%
- AUC0-t KO control/WT control ratio ([1]; KO control vs WT control): 0.89
- AUC0-∞ KO control/WT control ratio ([1]; KO control vs WT control): 0.89
- CL/F KO control/WT control ratio ([1]; KO control vs WT control): 1.18
- Cmax KO control/WT control ratio ([1]; KO control vs WT control): 0.56
- MRT0-t KO control/WT control ratio ([1]; KO control vs WT control): 1.14
- MRT0-∞ KO control/WT control ratio ([1]; KO control vs WT control): 1.16
- T1/2 KO control/WT control ratio ([1]; KO control vs WT control): 1.04
- Tmax KO control/WT control ratio ([1]; KO control vs WT control): 1.81
- Vd/F KO control/WT control ratio ([1]; KO control vs WT control): 1.28
- increase of AUC0-t by propranolol ([1]; WT + inhibitor vs WT + control): 304%
- increase of Cmax by propranolol ([1]; WT + inhibitor vs WT + control): 177%
- AUC0-t ratio Cyp2d+I/Control ([1]; WT mice): 4.04
- AUC0-∞ ratio Cyp2d+I/Control ([1]; WT mice): 4.01
- CL/F ratio Cyp2d+I/Control ([1]; WT mice): 0.30
- Cmax ratio Cyp2d+I/Control ([1]; WT mice): 2.78
- MRT0-t ratio Cyp2d+I/Control ([1]; WT mice): 1.10
- MRT0-∞ ratio Cyp2d+I/Control ([1]; WT mice): 1.04
- T1/2 ratio Cyp2d+I/Control ([1]; WT mice): 0.76
- Tmax ratio Cyp2d+I/Control ([1]; WT mice): 0.91
- Vd/F ratio Cyp2d+I/Control ([1]; WT mice): 0.26
- increase of AUC of DLX by propranolol ([1]; WT mice): 3 folds
- CL/F [1, 5]: 1.88 ± 0.60 mg/(hr*μmol/L)/kg
- Vd/F [1, 5]: 10.27 ± 5.02 mg/(μmol/L)/kg
- CL/F ([1]; WT mice, control (vehicle)): 6.19 ± 0.97 mg/(hr*μmol/L)/kg
- Vd/F ([1]; WT mice, control (vehicle)): 39.87 ± 9.28 mg/(μmol/L)/kg
- AUC(0-inf) ([1]; Cyp1a2-KO): 1.89 ± 0.39 µM·h
- AUC(0-t) [1, 6]: 4.23 ± 0.56 µM·h
- AUC(0-t) [1, 7]: 1.85 ± 0.39 µM·h
- MRT last [1, 6]: 4.61 ± 0.29 h
- MRT last [1, 7]: 5.73 ± 0.22 h
- MRT inf [1, 6]: 4.83 ± 0.27 h
- MRT inf [1, 7]: 6.39 ± 0.26 h
- half-life ([1]; Cyp1a2-KO, T1/2, Cyp1a2-KO mice, Cyp2d+I (propranolol 30 mg/kg 16 h before)): 3.66 ± 0.24 h
- half-life ([1]; Cyp1a2-KO, T1/2, Cyp1a2-KO mice, control (vehicle)): 4.43 ± 0.64 h
- AUC(0-inf) [1]: 2.12 ± 0.4 µM·h
- AUC(0-t) [1, 5]: 8.45 ± 2.46 µM·h
- AUC(0-t) ([1]; WT mice, control (vehicle)): 2.09 ± 0.41 µM·h
- Cmax [1, 3]: 790 ± 210 nM
- Cmax [1, 4]: 200 ± 20 nM
- Cmax [1, 5]: 1000 ± 210 nM
- Cmax ([1]; WT mice, control (vehicle)): 360 ± 50 nM
- MRT last [1, 5]: 5.51 ± 0.16 h
- MRT last ([1]; WT mice, control (vehicle)): 5.02 ± 0.18 h
- MRT inf [1, 5]: 5.75 ± 0.21 h
- MRT inf ([1]; WT mice, control (vehicle)): 5.52 ± 0.34 h
- half-life ([1]; T1/2, WT mice, Cyp2d+I (propranolol 30 mg/kg 16 h before)): 3.32 ± 0.52 h
- half-life ([1]; T1/2, WT mice, control (vehicle)): 4.28 ± 0.41 h
- Tmax [1, 3]: 1 ± 0.35 h
- Tmax [1, 4]: 2.5 ± 0.5 h
- Tmax [1, 5]: 1.25 ± 0.25 h
- Tmax ([1]; WT mice, control (vehicle)): 1.38 ± 0.38 h
- AUC(0-inf) (Cyp2d; Cyp1a2-KO): 4.27 ± 0.57 µM·h
- AUC(0-inf) (Cyp2d): 8.5 ± 2.45 µM·h
- decrease of DLX level in liver [2, 8]: 48%
- decrease of DLX level in lung [2, 8]: 31%
- increase of DLX level in kidney [2, 8]: 62%
- increase of DLX levels in brain and testis [2, 8]: around 25%
- increase of DLX level in liver [2, 9]: 3 folds
- increase of DLX levels in other tissues (than liver) [2, 9]: around 1.5 folds
- elevation of DLX level in liver by Cyp2d inhibitor ([2]; KO mice (discussion)): 4.0 folds
- increase of DLX level in kidney by Cyp2d inhibitor ([2]; KO mice (discussion)): 3.9 folds
- increase of DLX level in kidney [2, 10]: Three-fold
- increase of DLX levels in epididymis, testis and brain [2, 10]: 1–2 folds
- increase of DLX levels in liver and spleen [2, 10]: around 90%
- elevation of DLX level in liver by Cyp2d inhibitor ([2]; WT mice (discussion)): 1.9 folds
- increase of DLX level in kidney by Cyp2d inhibitor ([2]; WT mice (discussion)): 2.5 folds
SMILES: CNCC[C@H](Oc1cccc2ccccc12)c1cccs1 [DLX, (3S)-N-methyl-3-(1-naphthyloxy)-3-(2-thienyl)propan-1-amine]

- increase of metabolite AUC by propranolol ([1]; KO mice): 73%
- increase of metabolite AUC by propranolol ([1]; WT mice): 103%
- increase of metabolite abundance in kidney by Cyp2d inhibitor ([2]; WT + inhibitor vs WT + control, or KO + inhibitor vs KO + control): over 65%
SMILES: O=S(=O)(O)Oc1cccc2ccccc12 [M28, 1-naphthol sulfate]
